Reference: ChEMBL document CHEMBL3352721, “Identification, optimization, and pharmacology of acylurea GHS-R1a inverse agonists” (J Med Chem, 2014)
Values after ≈ are worked out from the molar mass of the structure shown. Active and inactive are the calls of the source. No cut-off for these calls is given here. Non-standard residues stand in square brackets, D forms with d. Residues, ends and D or L forms follow the SMILES beside them. dTrp(2-Me) = Cc1[nH]c2ccccc2c1C[C@@H](N)C(=O)O

Tests used:
[1] = target: Growth hormone secretagogue receptor type 1 (Homo sapiens, UniProt Q92847); assay: Displacement of [125I]human ghrelin from human GHS-R1a expressed in HEK cell membranes after 60 mins by gamma counting method; design: species or system HEK293
Chain of Growth hormone secretagogue receptor type 1 (Q92847 whole entry): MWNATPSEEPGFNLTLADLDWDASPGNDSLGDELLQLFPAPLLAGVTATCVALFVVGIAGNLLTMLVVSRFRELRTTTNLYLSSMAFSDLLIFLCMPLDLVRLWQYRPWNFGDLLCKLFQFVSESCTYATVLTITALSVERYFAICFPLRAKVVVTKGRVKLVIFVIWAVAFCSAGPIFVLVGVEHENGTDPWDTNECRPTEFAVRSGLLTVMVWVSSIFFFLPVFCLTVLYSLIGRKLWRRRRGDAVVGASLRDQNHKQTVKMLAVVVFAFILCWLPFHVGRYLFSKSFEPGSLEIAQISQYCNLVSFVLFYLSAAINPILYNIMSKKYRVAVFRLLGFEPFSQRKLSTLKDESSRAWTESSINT

[2] = Lipophilicity, logD of the compound; assay type: physicochemical; conditions: octanol/water
MDR1 [3] = assay: Apparent permeability in MDCK cells expressing MDR1 at 10 uM assessed as apical to basolateral side transport; assay type: ADME, cell-based, Canis lupus familiaris; conditions: dog
How it was run: (§1)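 MDCK-MDR1 monolayers incubated with compound at 10 µM; permeability measured in both A→B and B→A directions, giving Papp A-B (x10^6 cm/s) and the efflux ratio.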

MDR1 [4] = assay: Efflux ratio in MDCK cells expressing MDR1 at 10 uM; assay type: ADME, cell-based, Canis lupus familiaris; conditions: dog; how it was run: as §1
[5] = Cmax in Han-Wistar rat at 2 mg/kg, po by LC-MS/MS method; assay type: ADME, organism-based; design: dose 2 mg/kg, route oral; conditions: in vivo
How it was run: (§2)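 Oral gavage in male HW rats, beagle dogs or CD-1 mice, vehicle Pluronic F127 in water. EDTA plasma was collected over 24 h and quantified by LC/MS/MS after acetonitrile precipitation. Cmax and bioavailability were obtained by non-compartmental analysis against IV data.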

[6] = Cmax in CD1 mouse at 2 mg/kg, po by LC-MS/MS method; assay type: ADME, organism-based; design: dose 2 mg/kg, route oral; conditions: in vivo; how it was run: as §2
Mus musculus = assay: Increase in food intake in po dosed C57Bl6j mouse free feeding model measured in 2 hrs intervals; assay type: functional, organism-based
How it was run: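 Male mice (C57Bl6j, GHSr1-/- or wild-type littermates) were acclimatized 3 weeks to reversed light-dark, then individually housed 7 days and grouped (n=10-12) by baseline intake and body weight. Suspensions in 1% Pluronic F127 or vehicle were gavaged at 10 mL/kg about 1 h before dark onset. Pre-weighed food was reweighed at 2, 4, 6 and 24 h.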

[7] = Aqueous solubility at pH 7.4 under thermodynamic conditions; assay type: physicochemical; conditions: buffer, read-out: Therm_solubility
How it was run: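 Thermodynamic solubility measured from solid samples in aqueous medium at pH 7.4.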

[8] = Ratio of drug level in homogenized brain to plasma in Han-Wistar rat measured 1 hr after iv bolus then iv infusion by LC-MS/MS method; assay type: ADME, organism-based; conditions: read-out: BPR
How it was run: (§3)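 Brain:plasma ratio in homogenized brain 1 h after IV bolus followed by IV infusion. The free ratio used free fractions measured in plasma and brain (brain slice method or brain homogenate).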

[9] = Ratio of free drug level in homogenized brain to plasma in Han-Wistar rat measured 1 hr after iv bolus then iv infusion by LC-MS/MS method; assay type: ADME, organism-based; conditions: read-out: BPR; how it was run: as §3
[10] = Ratio of drug level in homogenized brain to plasma in CD1 mouse at 0.9 mg/kg, po measured after 6 hrs by LC-MS/MS method; assay type: ADME, organism-based; design: dose 0.9 mg/kg, route oral; conditions: read-out: BPR
How it was run: (§4)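 CD-1 mice dosed PO in 1% Pluronic F127. Drug was measured in homogenized brain and in plasma 6 h after dosing and expressed as a brain:plasma ratio. The free ratio used free fraction measured in mouse plasma and rat brain (brain slice or brain homogenate).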

[11] = Ratio of free drug level in homogenized brain to plasma in CD1 mouse measured 6 hrs after oral dosing by LC-MS/MS method; assay type: ADME; how it was run: as §4
[12] = Ratio of drug level in homogenized brain to plasma in CD1 mouse at 2 mg/kg, po measured after 6 hrs by LC-MS/MS method; assay type: ADME, organism-based; design: dose 2 mg/kg, route oral; conditions: read-out: BPR; how it was run: as §4

| Structure (SMILES) | IC50 [1] [nM] | logD [2] | Papp A→B at 10 µM (MDR1 [3]) [×10⁻⁶ cm/s] | efflux ratio at 10 µM (MDR1 [4]) | Cmax [5] [nM] | solubility thermodynamic [7] [µM] | also measured |
| --- | --- | --- | --- | --- | --- | --- | --- |
| Cc1ccn(-c2ccc(C(=O)NC(=O)Nc3nc4ccc(S(=O)(=O)CCCN5CCN(C)CC5)cc4s3)c(Cl)c2)n1 | 0.48 | 2.6 | 3.5 | 0.86 | 220 | – | – |
| CN1CCN(CCCS(=O)(=O)c2ccc3nc(NC(=O)NC(=O)c4cc(N5CCCC5)c(C#N)cc4Cl)sc3c2)CC1 | 0.24 | 2.8 | – | – | – | – | – |
| CN1CCC(S(=O)(=O)c2ccc3nc(NC(=O)NC(=O)c4cc(-n5cccn5)ccc4Cl)sc3c2)CC1 | 15 | 2.5 | 3.9 | 2.5 | – | – | Cmax [6]: 1500 nM |
| Cc1[nH]c2ccccc2c1C[C@@H](NC(=O)[C@@H](N)Cc1c[nH]cn1)C(=O)N[C@@H](C)C(=O)N[C@@H](Cc1c[nH]c2ccccc12)C(=O)N[C@H](Cc1ccccc1)C(=O)N[C@@H](CCCCN)C(N)=O (H-H[dTrp(2-Me)]AW[dF]K-NH2) | – | – | – | – | – | – | Activity (Mus musculus): Active |
| CN1CCCN(CCCS(=O)(=O)c2ccc3nc(NC(=O)NC(=O)c4ccccc4Cl)sc3c2)CC1 | 4.2 | 1 | 0.7 | 41 | – | 340 (≈ 187 µg/mL) | – |
| CN1CCC(S(=O)(=O)c2ccc3nc(NC(=O)NC(=O)c4ccccc4Cl)sc3c2)CC1 | 65 | 2.2 | 17 | 0.9 | – | 69 (≈ 34 µg/mL) | – |
| CN1CCN(CCCS(=O)(=O)c2ccc3nc(NC(=O)NC(=O)c4cc(-n5cccc5)ccc4Cl)sc3c2)CC1 | 0.15 | 2.6 | 0.37 | 38 | 580 | – | – |
| CN1CCN(CCCS(=O)(=O)c2ccc3nc(NC(=O)NC(=O)c4cc(C5CC5)ccc4Cl)sc3c2)CC1 | 0.33 | 2.9 | 2 | 9.1 | 1400 | – | Kp at 1 h [8]: 0.18; Kp uu at 1 h [9]: 1.2 |
| CCN(CC)CCCS(=O)(=O)c1ccc2nc(NC(=O)NC(=O)c3cc(-n4cccc4)ccc3Cl)sc2c1 | 0.43 | 2.9 | 0.1 | 42 | 3600 | – | – |
| COc1ccc2nc(NC(=O)NC(=O)c3ccccc3Cl)sc2c1 | 76 | > 4 | – | – | – | 0.78 (≈ 0.282 µg/mL) | – |
| CN1CCN(CCCS(=O)(=O)c2ccc3nc(NC(=O)NC(=O)c4cc(N5CCCC5)ccc4Cl)sc3c2)CC1 | 0.29 | 3.1 | 4.5 | 0.55 | 640 | – | Kp at 1 h [8]: < 0.03 |
| CN1CCC(S(=O)(=O)c2ccc3nc(NC(=O)NC(=O)c4cc(N5CCCC5)c(C#N)cc4Cl)sc3c2)CC1 | 0.4 | 3 | 3 | 0.47 | – | – | Cmax [6]: 840 nM; Kp at 6 h [10]: 0.072; Kp uu at 6 h [11]: 0.38 |
| CCN(CC)CCCS(=O)(=O)c1ccc2nc(NC(=O)NC(=O)c3cc(-n4cccn4)ccc3Cl)sc2c1 | 3.9 | 2.1 | 0.71 | 12 | 1600 | – | – |
| CN1CCN(CCCS(=O)(=O)c2ccc3nc(NC(=O)NC(=O)c4cc(-c5ccccn5)ccc4Cl)sc3c2)CC1 | 0.69 | 2.5 | 0.52 | 19 | 1000 | – | – |
| CN(C)CCCS(=O)(=O)c1ccc2nc(NC(=O)NC(=O)c3ccccc3Cl)sc2c1 | – | 1.7 | 13 | 1.4 | – | 240 (≈ 115 µg/mL) | – |
| CCc1ccc(Cl)c(C(=O)NC(=O)Nc2nc3ccc(S(=O)(=O)CCCN4CCN(C)CC4)cc3s2)c1 | 0.078 | 2.9 | 1.7 | 13 | 1500 | – | Kp at 1 h [8]: 0.036; Kp uu at 1 h [9]: 0.04 |
| Cc1cc(C)n(-c2ccc(Cl)c(C(=O)NC(=O)Nc3nc4ccc(S(=O)(=O)CCCN5CCN(C)CC5)cc4s3)c2)n1 | 1.3 | 2.5 | 0.44 | 76 | 78 | – | – |
| CN1CCN(CCCS(=O)(=O)c2ccc3nc(NC(=O)NC(=O)c4cc(-n5cccn5)c(Cl)cc4Cl)sc3c2)CC1 | – | 2.3 | 0.4 | 55 | 30 | – | – |
| CN1CCN(CCS(=O)(=O)c2ccc3nc(NC(=O)NC(=O)c4ccccc4Cl)sc3c2)CC1 | – | 1.5 | – | – | – | 240 (≈ 125 µg/mL) | – |

| Structure (SMILES) | IC50 [1] [nM] | logD [2] | Papp A→B at 10 µM (MDR1 [3]) [×10⁻⁶ cm/s] | efflux ratio at 10 µM (MDR1 [4]) | Cmax [5] [nM] | solubility thermodynamic [7] [µM] | also measured |
| --- | --- | --- | --- | --- | --- | --- | --- |
| CCOc1ccc(Cl)c(C(=O)NC(=O)Nc2nc3ccc(S(=O)(=O)CCCN4CCN(C)CC4)cc3s2)c1 | 0.31 | 2.4 | 2.8 | 5 | 4200 | – | Kp at 1 h [8]: 0.052; Kp uu at 1 h [9]: 0.52 |
| CCN(CC)CCCS(=O)(=O)c1ccc2nc(NC(=O)NC(=O)c3ccccc3Cl)sc2c1 | 13 | 1.7 | 5.4 | 2.7 | – | 280 (≈ 143 µg/mL) | – |
| CS(=O)(=O)c1ccc2nc(NC(=O)NC(=O)c3ccccc3Cl)oc2c1 | > 10000 | 1.1 | – | – | – | 72 (≈ 28.4 µg/mL) | – |
| C#Cc1ccc(Cl)c(C(=O)NC(=O)Nc2nc3ccc(S(=O)(=O)CCCN4CCN(C)CC4)cc3s2)c1 | 5.1 | 2.3 | 3.3 | 3.3 | 1400 | – | Kp at 1 h [8]: < 0.03 |
| CN1CCN(CCCS(=O)(=O)c2ccc3nc(NC(=O)NC(=O)c4cc5c(ccn5C)cc4Cl)sc3c2)CC1 | 0.57 | 2.8 | 3.9 | 0.71 | 300 | – | Kp at 1 h [8]: 0.049; Kp uu at 1 h [9]: 0.04 |
| CS(=O)(=O)c1ccc2nc(NC(=O)NC(=O)c3cc(-n4cccc4)ccc3Cl)sc2c1 | – | 2.8 | – | – | – | – | – |
| CS(=O)(=O)c1ccc2nc(NC(=O)NC(=O)c3ccccc3Cl)sc2c1 | 120 | 2.5 | – | – | – | < 0.47 | – |
| CN1CCC(S(=O)(=O)c2ccc3nc(NC(=O)NC(=O)c4cc(N5CCCC5)ccc4Cl)sc3c2)CC1 | 0.92 | 3.1 | 11 | 0.05 | – | – | Cmax [6]: 5800 nM |
| Cc1ccnn1-c1ccc(Cl)c(C(=O)NC(=O)Nc2nc3ccc(S(=O)(=O)C4CCN(C)CC4)cc3s2)c1 | 33 | 2.6 | 1.1 | 15 | – | – | Cmax [6]: 640 nM; Kp at 6 h [12]: 0.9; Kp uu at 6 h [11]: 0.61 |
| CCN(CC)CCCS(=O)(=O)c1ccc2nc(NC(=O)NC(=O)c3cc(N4CCOCC4)ccc3Cl)sc2c1 | 2.9 | 1.8 | 3.3 | 5.5 | 9400 | – | Kp at 1 h [8]: < 0.01 |
| CC(C)NCCS(=O)(=O)c1ccc2nc(NC(=O)NC(=O)c3ccccc3Cl)sc2c1 | – | 2.3 | – | – | – | 71 (≈ 34.2 µg/mL) | – |
| COc1ccc2nc(NC(=O)NC(=O)c3c(Cl)cccc3Cl)sc2c1 | 210 | > 3.9 | – | – | – | < 0.71 | – |
| O=C(NC(=O)c1ccccc1Cl)Nc1nc2ccc(S(=O)(=O)CCN3CCCC3)cc2s1 | – | 2.7 | – | – | – | 64 (≈ 31.6 µg/mL) | – |
| CN1CCN(CCCS(=O)(=O)c2ccc3nc(NC(=O)NC(=O)c4cccc(-n5cccn5)c4Cl)sc3c2)CC1 | – | 1.6 | 0.91 | 25 | 12 | – | – |
| Cc1ccn(-c2ccc(Cl)c(C(=O)NC(=O)Nc3nc4ccc(S(=O)(=O)CCCN5CCN(C)CC5)cc4s3)c2)n1 | 0.53 | 2.6 | 0.68 | 14 | 410 | – | – |
| CS(=O)(=O)c1ccc2sc(NC(=O)NC(=O)c3ccccc3Cl)nc2c1 | 4700 | 2.8 | – | – | – | 3 (≈ 1.23 µg/mL) | – |
| COc1cc(Cl)c(C(=O)NC(=O)Nc2nc3ccc(S(=O)(=O)CCCN4CCN(C)CC4)cc3s2)cc1-n1cccn1 | – | 2.2 | 0.86 | 46 | – | – | – |
| COCCNCCCS(=O)(=O)c1ccc2nc(NC(=O)NC(=O)c3ccccc3Cl)sc2c1 | 8.6 | 1.3 | – | – | – | 87 (≈ 44.5 µg/mL) | – |
| CN1CCN(CCCS(=O)(=O)c2ccc3nc(NC(=O)NC(=O)c4cc(-n5cccn5)ccc4Cl)sc3c2)CC1 | 0.67 | 2 | 2.9 | 7.6 | 1200 | – | Kp at 1 h [8]: < 0.03 |
